Test results as given in ChEMBL document CHEMBL3098058, “Imidazole-derived agonists for the neurotensin 1 receptor” (Bioorg Med Chem Lett, 2014).
≈ marks a conversion by molar mass, not a printed value.

What was measured:
[1] = target: T1, Neurotensin receptor type 1 (Homo sapiens, UniProt P30989); test: Agonist activity at NTR1 in human U2OS cells after 1 hr by beta-arrestin GFP reporter gene assay; type: cell-based
How it was run: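 High-content imaging in U2OS cells expressing the receptor of interest (NTR1, NTR2 or GPR35) plus a β-arrestin fluorescent reporter. The read-out is the location of the receptor–arrestin complex after receptor activation.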

[2] = target: T1, Neurotensin receptor type 1; test: Agonist activity at NTR1 in human U2OS cells after 1 hr by beta-arrestin GFP reporter gene assay relative to NT peptide; type: cell-based
How it was run: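 U2OS cells expressing NTR1 and a fluorescent β-arrestin reporter, imaged by high-content imaging of receptor–arrestin complex location after activation. EC50 and Emax are calculated relative to the efficacy of NT peptide at a saturating 100 nM.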

[3] = Permeability of the compound at donor pH 5.0 and acceptor pH 7.4 by PAMPA; type: ADME
[4] = Aqueous solubility of the compound in pION buffer at pH 7.4; type: physicochemical
[5] = Metabolic stability in human liver microsomes assessed as compound remaining at 1 hr; type: ADME; details: read-out: Stability
How it was run: (§1)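 Compound stability in human or mouse liver homogenate/microsomes, given as % remaining at 1 hr, run in triplicate.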

[6] = Blood brain permeability of the compound at donor and acceptor pH 7.4 by PAMPA; type: ADME
[7] = Plasma protein binding in mouse at 1 uM; type: ADME, cell-free
How it was run: (§2)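 Plasma protein binding in human or mouse plasma at 1 μM and 10 μM compound, given as % bound.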

[8] = Plasma protein binding in mouse at 10 uM; type: ADME, cell-free; how it was run: as §2
[9] = Plasma protein binding in human at 1 uM; type: ADME, cell-free; how it was run: as §2
[10] = Permeability of the compound at donor pH 6.2 and acceptor pH 7.4 by PAMPA; type: ADME
[11] = Permeability of the compound at donor and acceptor pH 7.4 by PAMPA; type: ADME
[12] = Cytotoxicity in human Fa2N-4 cells after 24 hrs; type: cell-based; details: fa2n-4, 24 h, read-out: LC50 (the source's name)
How it was run: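 Fa2N-4 cells are immortalized human hepatocytes. Compounds were exposed for 24 hours. Readout is the LC50 (μM).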

[13] = Metabolic stability in human plasma assessed as compound remaining at 3 hrs; type: ADME, cell-free; details: read-out: Stability
[14] = Aqueous solubility of the compound in pION buffer at pH 6.2; type: physicochemical
[15] = Metabolic stability in mouse plasma assessed as compound remaining at 3 hrs; type: ADME, cell-free; details: read-out: Stability
[16] = Aqueous solubility of the compound in pION buffer at pH 5.0; type: physicochemical
[17] = Plasma protein binding in human at 10 uM; type: ADME, cell-free; how it was run: as §2
[18] = Metabolic stability in mouse liver microsomes assessed as compound remaining at 1hr; type: ADME, Microsome; details: read-out: Stability; how it was run: as §1

T1 sequence (P30989 whole entry): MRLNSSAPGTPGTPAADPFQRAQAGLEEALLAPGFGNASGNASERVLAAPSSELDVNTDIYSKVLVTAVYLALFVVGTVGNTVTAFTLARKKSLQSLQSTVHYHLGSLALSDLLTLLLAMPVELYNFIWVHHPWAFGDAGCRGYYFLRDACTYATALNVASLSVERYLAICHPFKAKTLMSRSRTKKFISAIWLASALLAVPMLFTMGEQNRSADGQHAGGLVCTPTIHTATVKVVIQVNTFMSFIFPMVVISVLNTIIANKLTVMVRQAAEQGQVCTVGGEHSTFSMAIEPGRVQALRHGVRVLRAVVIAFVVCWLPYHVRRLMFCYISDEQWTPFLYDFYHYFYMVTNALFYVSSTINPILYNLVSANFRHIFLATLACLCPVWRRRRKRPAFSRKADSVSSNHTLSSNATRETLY

SMILES: CC(C)C[C@H](NC(=O)c1cn(-c2ccncc2)c(-c2ccccc2)n1)C(=O)O
- EC50 [1]: > 80 µM

SMILES: CC(C)C[C@H](NC(=O)c1cn(-c2ccnc3cc(Cl)ccc23)c(-c2c(Cl)cccc2Cl)n1)C(=O)O
- Emax [2]: 80%
- EC50 [1]: 5.2 µM

SMILES: COc1ccccc1-c1nc(C(=O)N[C@@H](CC(C)C)C(=O)O)cn1-c1ccnc2cc(Cl)ccc12
- Emax [2]: 100%
- EC50 [1]: 56 µM

SMILES: COc1cccc(OC)c1-c1nc(C(=O)N[C@H](CC(C)C)C(=O)O)cn1-c1ccnc2cc(Cl)ccc12
- Emax [2]: 50%
- EC50 [1]: 9.4 µM

SMILES: COc1ccc(-c2nc(C(=O)N[C@@H](CC(C)C)C(=O)O)cn2-c2ccnc3cc(Cl)ccc23)c(OC)c1
- EC50 [1]: > 80 µM

SMILES: COc1cccc(OC)c1-c1nc(C(=O)N[C@@H](CC(C)C)C(=O)O)cn1-c1cccc2ccccc12
- permeability [3]: 953 ×10⁻⁶ cm/s
- solubility [4]: > 297 µM
- remaining at 1 h [5]: 100%
- permeability [6]: 1.1 ×10⁻⁶ cm/s
- PPB [7]: 96.4%
- PPB [8]: 95.4%
- PPB [9]: 97.9%
- permeability [10]: 145 ×10⁻⁶ cm/s
- permeability [11]: 12 ×10⁻⁶ cm/s
- CC50 [12]: > 50 µM
- Emax [2]: 93%
- remaining at 3 h [13]: 76%
- solubility [14]: > 297 µM
- remaining at 3 h [15]: 76%
- solubility [16]: 247 µM (≈ 120 µg/mL)
- EC50 [1]: 2.3 µM
- PPB [17]: 98%
- remaining at 1 h [18]: 76%

SMILES: COc1cccc(OC)c1-c1nc(C(=O)N[C@@H](CC(C)C)C(=O)O)cn1-c1ccc(C)cc1
- EC50 [1]: > 80 µM

SMILES: COc1cccc(OC)c1-c1nc(C(=O)N[C@@H](CC(C)C)C(=O)O)cn1-c1ccncc1
- Emax [2]: 100%
- EC50 [1]: 66 µM

SMILES: COc1cccc(OC)c1-c1nc(C(=O)NC2(C(=O)O)C3CC4CC(C3)CC2C4)cn1-c1ccnc2cc(Cl)ccc12 (stereo not drawn)
- Emax [2]: 100%
- EC50 [1]: 46 µM

SMILES: COc1cccc(OC)c1-c1nc(C(=O)N[C@@H](CC(C)C)C(=O)O)cn1-c1ccnc2ccccc12
- Emax [2]: 59%
- EC50 [1]: 3.8 µM
